Experimental data reported in ChEMBL document CHEMBL1132160, “Structure-antiviral activity relationship in the series of pyrimidine and purine N-[2-(2-phosphonomethoxy)ethyl] nucleotide analogues. 1. Derivatives substituted at the carbon atoms of the base” (J Med Chem, 1999).
≈ marks a conversion by molar mass, not a printed value.

Assays:
HEL [1] = assay: Compound was evaluated for inhibitory activity against varicella zoster virus thymidine kinase (VZV TK+) YS strain; NA=not active; type: functional, cell-based, Homo sapiens
Method in brief: (§1)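 HEL cell cultures, grown to confluence, received 100 CCID50 of virus. After 1 h adsorption, the inoculum was removed and the cultures were incubated with serial concentrations of compound (400, 200, 100, ... μg/mL).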

[2] = system: Human immunodeficiency virus 1; assay: Inhibitory activity of compound against human immunodeficiency virus type 1 (HIV-1) induced cytopathogenicity in MT-4 cells; type: functional, organism-based; conditions: Human immunodeficiency virus 1, MT4
Method in brief: (§2)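 Human MT-4 cells (~4 × 10⁵ cells/mL) were infected with 100 CCID50 of HIV-1 (IIIB)/mL and seeded into wells containing compound dilutions. After 5 days at 37 °C, viable cells were counted by trypan blue exclusion in a blood cell counting chamber.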

[3] = Inhibitory activity against murine sarcoma virus induced transformation of murine C3H/3T3 embryo fibroblasts; type: functional, Mus musculus
Method in brief: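 Murine C3H/3T3 embryo fibroblasts were seeded at 5 × 10⁵ cells/mL. After 24 h they were infected with 80 focus-forming units of MSV for 90–120 min at 37 °C. The medium was then replaced with fresh medium containing various compound concentrations, and transformation was examined microscopically after 6 days.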

HEL [4] = assay: Compound was evaluated for inhibitory activity against varicella zoster virus thymidine kinase (VZV TK+) OKA strain; NA=Not Active; type: functional, cell-based, Homo sapiens; method in brief: as §1
Vaccinia virus [5] = assay: Inhibitory activity against vaccinia virus (VV).; type: functional, organism-based, Orthopoxvirus vaccinia
Method in brief: (§3)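 Confluent E6SM cell cultures were inoculated with 100 CCID50 of virus and left for 1 h adsorption, then residual virus was removed. Cultures were incubated with test compound at serial concentrations (400, 200, 100, ... μg/mL). Virus-induced cytopathicity was scored once it reached completion in untreated infected control cultures.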

HEL [6] = assay: Compound was evaluated for inhibitory activity against varicella zoster virus thymidine kinase (VZV TK-) 07/1 strain; NA=not active; type: functional, cell-based, Homo sapiens
[7] = system: Human immunodeficiency virus 2; assay: Inhibitory activity against human immunodeficiency virus type 2 (HIV-2) induced cytopathogenicity in MT-4 cells; type: functional, organism-based; conditions: Human immunodeficiency virus 2, MT4
Human alphaherpesvirus 1 [8] = assay: Inhibitory activity against herpes simplex virus type 1 thymidine kinase (HSV-1 TK-) VMW 1837 strain.
E6SM [9] = assay: Inhibitory activity against herpes simplex virus type 2 (HSV-2) Lyons strain.; type: functional, cell-based, Homo sapiens
Method in brief: (§4)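 Confluent E6SM cell cultures were inoculated with 100 CCID50 of virus and allowed 1 h for adsorption. Residual virus was then removed, and the cells were incubated with test compound at 400, 200, 100, ... μg/mL. Viral cytopathicity was scored once it reached completion in untreated infected controls.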

Human alphaherpesvirus 1 [10] = assay: Inhibitory activity against herpes simplex virus type 1 (HSV-1) F strain; type: functional, organism-based; method in brief: as §4
Human alphaherpesvirus 2 [11] = assay: Inhibitory activity against herpes simplex virus type 2 (HSV-2) 196 strain.; type: functional, organism-based; method in brief: as §4
HEL [12] = assay: Compound was evaluated for inhibitory activity against cytomegalovirus (CMV) AD 169 strain; NA=not active; type: functional, cell-based, Homo sapiens; method in brief: as §1
Human alphaherpesvirus 2 [13] = assay: Inhibitory activity against herpes simplex virus type 2 (HSV-2) G strain.; type: functional, organism-based; method in brief: as §4
Human alphaherpesvirus 1 [14] = assay: Iactivity against herpes simplex virus type 1 (HSV-1) McIntyre strain.; type: functional, organism-based; method in brief: as §4
E6SM [15] = assay: Compound was evaluated for inhibitory activity against herpes simplex virus type 1 thymidine kinase (HSV-1 TK-) B2006 strain; NA=not active; type: functional, cell-based, Homo sapiens; method in brief: as §4
Human alphaherpesvirus 1 [16] = assay: Inhibitory activity against herpes simplex virus type 1 (HSV-1) KOS strain.; type: functional, organism-based; method in brief: as §4
HEL [17] = assay: Compound was evaluated for inhibitory activity against cytomegalovirus (CMV) Davis strain; NA=Not Active; type: functional, cell-based, Homo sapiens; method in brief: as §1
Vaccinia virus [18] = assay: Compound was evaluated for inhibitory activity against vaccinia virus (VV); NA=not active; type: functional, organism-based, Orthopoxvirus vaccinia; method in brief: as §3
Human alphaherpesvirus 1 [19] = assay: Inhibition of herpes simplex virus type 1 (HSV-1) F strain; type: functional, organism-based; method in brief: as §4
[20] = Inhibitory activity against herpes simplex virus type 2 (HSV-2) 196 strain; type: functional; method in brief: as §4
Human alphaherpesvirus 1 [21] = assay: Inhibitory activity against herpes simplex virus type 1 (HSV-1) KOS strain; type: functional, organism-based; method in brief: as §4
Human alphaherpesvirus 2 [22] = assay: Inhibitory activity against herpes simplex virus type 2 (HSV-2) G strain; type: functional, organism-based; method in brief: as §4
MT4 [23] = assay: Inhibitory activity of compound against human immunodeficiency virus type 1 (HIV-1) induced cytopathogenicity in MT-4 cells; NA=Not Active; type: functional, cell-based; method in brief: as §2
Cytomegalovirus [24] = assay: Inhibitory activity against cytomegalovirus (CMV) AD 169 strain; type: functional, organism-based; conditions: Human betaherpesvirus 5; method in brief: as §1
Cytomegalovirus [25] = assay: Inhibitory activity against cytomegalovirus (CMV) Davis strain; type: functional, organism-based; conditions: Human betaherpesvirus 5; method in brief: as §1
[26] = system: Human immunodeficiency virus 1; assay: Inhibition of human immunodeficiency virus type 1 (HIV-1) induced cytopathogenicity in CEM cells; type: functional, organism-based; conditions: Human immunodeficiency virus 1, CCRF-CEM
Method in brief: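 CEM cells (~3 × 10⁵ cells/mL) were infected with 100 CCID50 of HIV-1 (IIIB)/mL and plated with dilutions of compound. After 4 days at 37 °C, giant cell formation was assessed microscopically.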

[27] = system: Human immunodeficiency virus 2; assay: Inhibition of human immunodeficiency virus type 2 (HIV-2) induced cytopathogenicity in CEM cells; type: functional, organism-based; conditions: Human immunodeficiency virus 2, CCRF-CEM
Human alphaherpesvirus 1 [28] = assay: Inhibitory activity against herpes simplex virus type 1 (HSV-1) McIntyre strain; type: functional, organism-based; method in brief: as §4
Human alphaherpesvirus 2 [29] = assay: Inhibitory activity against herpes simplex virus type 2 (HSV-2) Lyons strain; type: functional, organism-based; method in brief: as §4
Vaccinia virus [30] = assay: Inhibitory activity against vaccinia virus (VV); type: functional, organism-based; conditions: Orthopoxvirus vaccinia; method in brief: as §3
[31] = system: Human immunodeficiency virus 1; assay: Antiviral activity against human immunodeficiency virus type-1 (HIV-1) in MT-4 cells; type: functional, organism-based; conditions: Human immunodeficiency virus 1, MT4; method in brief: as §2
MT4 [32] = assay: Antiviral activity against human immunodeficiency virus type 2 (HIV-2) in MT-4 cells; type: functional, cell-based

Compound	EC50 (HEL [1])	EC50 [2]	EC50 [3]	EC50 (HEL [4])	EC50 (Vaccinia virus [5])	EC50 (HEL [6])	EC50 (Human alphaherpesvirus 1 [8])	EC50 (E6SM [9])	EC50 (Human alphaherpesvirus 1 [10])	EC50 (Human alphaherpesvirus 2 [11])	EC50 (HEL [12])	EC50 (Human alphaherpesvirus 2 [13])	EC50 (Human alphaherpesvirus 1 [14])	EC50 (E6SM [15])	EC50 (Human alphaherpesvirus 1 [16])	EC50 (HEL [17])	EC50 (Human alphaherpesvirus 1 [19])	EC50 (Human alphaherpesvirus 2 [22])	EC50 (Cytomegalovirus [24])	EC50 (Cytomegalovirus [25])	further results
CCOP(=O)(COCCn1cnc2c(N)nc(N)nc21)OCC	Not Active	> 400 µg/mL	> 200 µg/mL	Not Active	Not Active	Not Active	Not Active	Not Active	Not Active	Not Active	Not Active	Not Active	Not Active	Not Active	Not Active	–	–	–	–	–	EC50 [7]: > 400 µg/mL
Cc1cn(CCOCP(=O)(O)O)c(=O)nc1N	Not Active	> 100 µg/mL	> 200 µg/mL	Not Active	–	Not Active	Not Active	Not Active	Not Active	Not Active	Not Active	Not Active	Not Active	Not Active	Not Active	Not Active	–	–	–	–	EC50 (Vaccinia virus [18]): Not Active
Nc1ccn(CCOCP(=O)(O)O)c(=O)n1	–	–	> 200 µg/mL	–	–	–	–	Not Active	–	–	–	–	Not Active	Not Active	–	–	300 µg/mL (≈ 1200 µM)	300 µg/mL (≈ 1200 µM)	75 µg/mL (≈ 301 µM)	70 µg/mL (≈ 281 µM)	EC50 [20]: 300 µg/mL (≈ 1200 µM); EC50 (Human alphaherpesvirus 1 [21]): 300 µg/mL (≈ 1200 µM); EC50 (MT4 [23]): Not Active
CCOP(=O)(O)COCCn1cnc2c(N)ncnc21	–	–	120 µg/mL (≈ 398 µM)	–	–	–	–	–	–	–	Not Active	–	–	–	Not Active	Not Active	150 µg/mL (≈ 498 µM)	70 µg/mL (≈ 232 µM)	–	–	EC50 [20]: 150 µg/mL (≈ 498 µM); EC50 [26]: > 100 µg/mL; EC50 [27]: > 100 µg/mL; EC50 (Human alphaherpesvirus 1 [28]): 300 µg/mL (≈ 996 µM); EC50 (Human alphaherpesvirus 2 [29]): 150 µg/mL (≈ 498 µM)
Nc1ccnc2c1ncn2CCOCP(=O)(O)O	–	–	13.8 µg/mL (≈ 50.7 µM)	–	–	–	–	–	–	–	–	–	–	–	–	–	–	> 400 µg/mL	> 400 µg/mL	> 400 µg/mL	EC50 (Human alphaherpesvirus 1 [21]): > 400 µg/mL; EC50 (MT4 [23]): Not Active; EC50 (Vaccinia virus [30]): > 400 µg/mL
Cc1ncnc2c1ncn2CCOCP(=O)(O)O	Not Active	> 400 µg/mL	> 200 µg/mL	Not Active	Not Active	Not Active	Not Active	Not Active	Not Active	Not Active	–	Not Active	Not Active	Not Active	Not Active	–	–	–	100 µg/mL (≈ 367 µM)	200 µg/mL (≈ 735 µM)	–
Nc1nc(S)c2ncn(CCOCP(=O)(O)O)c2n1	–	–	1 µg/mL (≈ 3.28 µM)	–	–	–	–	–	–	–	–	–	–	–	–	–	–	–	–	–	EC50 [31]: 9.5 µg/mL (≈ 31.1 µM); EC50 (MT4 [32]): 8.9 µg/mL (≈ 29.2 µM)
CC(C)OP(=O)(COCCn1ncc(N)nc1=O)OC(C)C	–	–	> 100 µg/mL	–	Not Active	–	Not Active	Not Active	Not Active	Not Active	–	Not Active	Not Active	–	Not Active	–	–	–	> 100 µg/mL	> 100 µg/mL	EC50 (MT4 [23]): Not Active
CCOP(=O)(O)COCCn1cnc2c(N)nc(N)nc21	–	> 100 µg/mL	> 200 µg/mL	–	–	–	–	–	–	–	Not Active	–	–	–	–	Not Active	200 µg/mL (≈ 632 µM)	70 µg/mL (≈ 221 µM)	–	–	EC50 [20]: 300 µg/mL (≈ 949 µM); EC50 [7]: > 400 µg/mL; EC50 (Human alphaherpesvirus 1 [21]): 300 µg/mL (≈ 949 µM); EC50 (Vaccinia virus [30]): > 400 µg/mL; EC50 (Human alphaherpesvirus 1 [28]): 300 µg/mL (≈ 949 µM); EC50 (Human alphaherpesvirus 2 [29]): 150 µg/mL (≈ 474 µM)
CC(C)OP(=O)(COCCn1ccc(O)cc1=O)OC(C)C	Not Active	> 200 µg/mL	–	Not Active	Not Active	Not Active	Not Active	Not Active	Not Active	Not Active	Not Active	Not Active	Not Active	–	Not Active	Not Active	–	–	–	–	–
